Screening data from PubChem BioAssay.
NR2E3 ag-1: human photoreceptor-specific nuclear receptor agonism | inhibition of corepressor binding, % at 3.98 µM | 360,000 tested, 0.35% active | Q9Y5X4 | CHO-S Gal4-NCOR/VP16-NR2E3 two-hybrid, luciferase | AID 602229;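 active = inhibition above the mean of all tested compounds plus 3 SD, cut at about 70% in these data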;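 also: higher means lower luciferase signal from less NR2E3 corepressor binding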
PG9 binder: PG9 antibody binding by small molecule. TR-FRET gp120-PG9 antibody binding. 360,000 tested, 0.43% active. inhibition, % at 6.7 µM. AID 624416; in the data active = inhibition above about 8.5%
Neddyl block: inhibitors of human cullin neddylation; calls only at 25 µM; 360,000 tested, 0.58% active; TR-FRET cullin neddylation, biochemical; P61081+Q13564; AID 651699; in the data active = inhibition above about 36%
NR2E3 ag-2: activates human photoreceptor nuclear receptor NR2E3; inhibition of corepressor binding, % at 4.78 µM; GST-NR2E3/biotin-RetCOR TR-FRET, 1536-well; 320,000 tested, 0.12% active; Q9Y5X4;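 active = percent inhibition above the cutoff of mean plus 3 SD of all tested compounds, set per screening campaign, cut at about 20% in these data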
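System: GST-NR2E3 and biotin-RetCOR proteins; probe or stimulus: 7 nM biotin-RetCOR; doses: compound at 4.8 µM, single dose; schedule: Compound–protein incubation for 5 h at 4 °C; detection: time-resolved FRET; read-out: percent inhibition; controls: biotin wells as high control, 0.6% DMSO wells as low control; format: 1536-well plates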
NR1D1 modulator: Rev-erb alpha (human) modulation | P20393 | Rev-erbα–FITC-DNA binding, fluorescence polarization, 90 min | activity, % at 10 µM | 370,000 tested, 0.79% active | AID 1259318;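 active = activity above about 14%, limit read from the data; passing the limit was not always enough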
Target sequence (P20393 whole entry, looked up): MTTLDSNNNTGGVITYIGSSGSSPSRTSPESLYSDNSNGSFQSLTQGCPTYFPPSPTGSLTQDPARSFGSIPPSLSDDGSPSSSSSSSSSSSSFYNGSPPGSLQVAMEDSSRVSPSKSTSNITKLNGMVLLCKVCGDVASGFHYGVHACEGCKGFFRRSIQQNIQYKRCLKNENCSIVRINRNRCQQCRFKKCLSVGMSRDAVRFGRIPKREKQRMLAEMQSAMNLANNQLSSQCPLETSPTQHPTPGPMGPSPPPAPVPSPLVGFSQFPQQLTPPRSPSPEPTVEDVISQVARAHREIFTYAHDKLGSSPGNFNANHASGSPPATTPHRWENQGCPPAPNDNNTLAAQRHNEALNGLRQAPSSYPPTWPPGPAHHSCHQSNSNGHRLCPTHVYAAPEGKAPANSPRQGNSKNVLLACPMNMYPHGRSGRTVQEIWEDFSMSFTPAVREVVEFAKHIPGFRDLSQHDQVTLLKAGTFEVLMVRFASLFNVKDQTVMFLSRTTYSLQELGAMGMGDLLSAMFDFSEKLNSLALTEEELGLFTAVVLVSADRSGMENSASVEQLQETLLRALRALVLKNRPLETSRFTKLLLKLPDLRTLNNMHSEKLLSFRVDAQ
NR2E3 ag conf: confirmation of human NR2E3 agonists; shares compounds with NR2E3 ag-1; CHO-S mammalian two-hybrid NR2E3-NCOR, luciferase luminescence; inhibition, % at 3.98 µM; 2,300 tested, 51% active; AID 624378;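 active = average inhibition above a cutoff equal to the mean inhibition of all tested compounds plus one SD, cut at about 70% in these data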
VP16 counter: GAL4-VP16 reporter inhibition in NR2E3 agonist counterscreen; shares compounds with NR2E3 ag-1; 2,300 tested, 29% active; CHO-S GAL4-VP16 luciferase reporter, luminescence; AID 624379; inhibition, % at 3.98 µM;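 active = mean inhibition above a cutoff equal to the average over all tested compounds plus one standard deviation, cut at about 70% in these data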;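 also: luciferase from a UAS reporter driven by GAL4-VP16 transactivation; higher means less reporter light so more repression of VP16 activity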
Numbers stand for hits. Sampled rows, rich in hits. Any-hit rate of the full collection: about 2%.

What do the screens show for `CCNC(=O)C1(C)CCCN(C(=O)c2nc3ccccc3s2)C1` (centres undefined)?
NR2E3 ag-1: inactive; PG9 binder: inactive; Neddyl block: inactive; NR1D1 modulator: inactive

How did NC(=O)C(NN=C(c1ccccc1)c1ccccc1)c1ccccc1 (centres undefined) do in these assays?
NR2E3 ag-1: inactive; PG9 binder: inactive; Neddyl block: inactive; NR1D1 modulator: inactive

What do the screens show for `CC(=NNC(=S)Nc1ccccc1)c1ccccn1`?
NR2E3 ag-1: 85; PG9 binder: inactive; Neddyl block: inactive; NR1D1 modulator: inactive; NR2E3 ag conf: inactive; VP16 counter: inactive

Results for CC(=O)c1c(C)oc2ccc(NS(=O)(=O)c3ccc(C)cc3)cc12 ?
NR2E3 ag-1: 80.3; PG9 binder: inactive; Neddyl block: inactive; NR2E3 ag-2: inactive; NR1D1 modulator: inactive; NR2E3 ag conf: inactive; VP16 counter: inactive

What do the screens show for `COc1ccc(C(=O)c2[nH]c(N)c(C(=O)c3c[nH]c4ccccc34)c2-c2ccc(F)c(OC)c2)cc1`?
PG9 binder: inactive; NR1D1 modulator: inactive

Results for COc1cnc(-c2ccccn2)nc1Sc1cccc(Cl)c1 ?
NR2E3 ag-1: inactive; PG9 binder: inactive; Neddyl block: inactive; NR2E3 ag-2: inactive; NR1D1 modulator: inactive; NR2E3 ag conf: inactive; VP16 counter: inactive

How did Cc1cc(C)c(C#N)c(N)n1 do in these assays?
NR2E3 ag-1: inactive; PG9 binder: inactive; Neddyl block: inactive; NR2E3 ag-2: inactive; NR1D1 modulator: inactive

Results for Cc1c(=O)n(OCc2ccccn2)c2ccccc2[n+]1[O-] ?
NR2E3 ag-1: inactive; PG9 binder: inactive; Neddyl block: inactive; NR2E3 ag-2: inactive; NR1D1 modulator: inactive

What do the screens show for `O=C(NCc1ccncc1)c1cccc(S(=O)(=O)N2CCc3ccccc32)c1`?
NR2E3 ag-1: inactive; PG9 binder: inactive; Neddyl block: inactive; NR2E3 ag-2: inactive; NR1D1 modulator: inactive; NR2E3 ag conf: inactive; VP16 counter: inactive

How did Cn1cc(-c2cccc(C(F)(F)F)c2)cc(C#N)c1=O do in these assays?
NR2E3 ag-1: inactive; PG9 binder: inactive; Neddyl block: inactive; NR2E3 ag-2: inactive; NR1D1 modulator: inactive

What do the screens show for `CC(=O)Nc1ccc(SCC(=O)c2cc(C)n(-c3ccccc3F)c2C)cc1`?
NR2E3 ag-1: inactive; PG9 binder: inactive; Neddyl block: inactive; NR2E3 ag-2: inactive; NR1D1 modulator: inactive; NR2E3 ag conf: inactive; VP16 counter: inactive

How did Cn1c(=O)c2c(SCC(=O)NCc3ccco3)nc(-c3ccccc3Cl)nc2n(C)c1=O do in these assays?
NR2E3 ag-1: inactive; PG9 binder: inactive; Neddyl block: inactive; NR2E3 ag-2: inactive; NR1D1 modulator: inactive

What do the screens show for `Cc1cccnc1NC(=O)c1c(O)c2cccc3c2n(c1=O)CCC3`?
NR2E3 ag-1: inactive; PG9 binder: inactive; Neddyl block: inactive; NR2E3 ag-2: inactive; NR1D1 modulator: inactive

What do the screens show for `Cc1ccc(CNC(=O)c2cc3c(C)nc4ccccc4c3o2)cc1`?
NR2E3 ag-1: 86.1; PG9 binder: inactive; Neddyl block: inactive; NR2E3 ag-2: inactive; NR1D1 modulator: inactive; NR2E3 ag conf: 92.7; VP16 counter: 78.3

How did NNc1nc2c(-c3cccc(C(F)(F)F)c3)nnn2c2ccccc12 do in these assays?
NR2E3 ag-1: inactive; PG9 binder: inactive; NR1D1 modulator: inactive

How did O=C(CN1C(=O)CCSc2ccccc21)Nc1ccc(Cl)cc1 do in these assays?
NR1D1 modulator: inactive

How did N#Cc1c(N)nc(-c2ccccc2)nc1-c1ccccc1 do in these assays?
NR2E3 ag-1: inactive; PG9 binder: inactive; Neddyl block: inactive; NR2E3 ag-2: inactive; NR1D1 modulator: inactive

Results for COCCNC(=O)C1CCCN(Cc2cccc(C#N)c2)CC1 (centres undefined) ?
NR2E3 ag-1: inactive; PG9 binder: inactive; Neddyl block: inactive; NR1D1 modulator: inactive

What do the screens show for `O=C(NC1CCCCC1)OC1CC2CC1[C@H]1CCCCN1C2=O` (some centres undefined)?
NR2E3 ag-1: inactive; PG9 binder: inactive; Neddyl block: inactive; NR1D1 modulator: inactive

How did COCCCN1C(=O)[C@H](CC(=O)NCc2ccc(C)o2)[C@]2(C(=O)OC)CCCCC=C12 do in these assays?
NR1D1 modulator: inactive

What do the screens show for `O=C(CCCc1nc(-c2ccccc2Cl)no1)NC1CCCC1`?
NR2E3 ag-1: inactive; PG9 binder: inactive; Neddyl block: inactive; NR2E3 ag-2: inactive; NR1D1 modulator: inactive; NR2E3 ag conf: inactive; VP16 counter: inactive

How did CCOC(=O)C1CCN(S(=O)(=O)c2ccc(OC)c(OC)c2)CC1 do in these assays?
NR2E3 ag-1: inactive; PG9 binder: inactive; Neddyl block: inactive; NR2E3 ag-2: inactive; NR1D1 modulator: inactive

How did O=C1NC(=S)SC1=Cc1ccccc1Br do in these assays?
NR2E3 ag-1: 73.6; PG9 binder: inactive; Neddyl block: inactive; NR1D1 modulator: inactive; NR2E3 ag conf: 95.2; VP16 counter: 72.3

Results for O=C(Nc1ccccc1)n1ccc2ccc(-c3ccc4cc[nH]c4c3)cc21 ?
NR1D1 modulator: inactive

How did CC1(C)C(=O)OC(c2ccco2)C(C)(C)C1=O (centres undefined) do in these assays?
NR2E3 ag-1: inactive; PG9 binder: inactive; Neddyl block: inactive; NR2E3 ag-2: inactive; NR1D1 modulator: inactive

What do the screens show for `NC(=S)N/N=C\c1c(OCc2ccccc2Cl)ccc2ccccc12`?
NR2E3 ag-1: 93.9; PG9 binder: inactive; Neddyl block: inactive; NR2E3 ag-2: inactive; NR1D1 modulator: inactive; NR2E3 ag conf: inactive; VP16 counter: inactive

How did COC(=O)c1c(C)oc2ccc(N(C(C)=O)S(=O)(=O)c3ccccc3)cc12 do in these assays?
NR2E3 ag-1: 97.9; PG9 binder: inactive; Neddyl block: inactive; NR2E3 ag-2: inactive; NR1D1 modulator: inactive; NR2E3 ag conf: 84.5; VP16 counter: inactive

What do the screens show for `Cc1ccc(-c2nc3ccccc3s2)cc1NC(=S)NC(=O)c1ccccc1`?
NR2E3 ag-1: inactive; PG9 binder: inactive; Neddyl block: inactive; NR2E3 ag-2: inactive; NR1D1 modulator: inactive

How did CC(=O)Nc1nc2ncccn2c1-c1ccccc1 do in these assays?
NR1D1 modulator: inactive

Results for S=c1nc2ccccc2c2nc(-c3ccccc3Br)[nH]n12 ?
NR2E3 ag-1: 78; PG9 binder: inactive; Neddyl block: inactive; NR2E3 ag-2: inactive; NR1D1 modulator: inactive; NR2E3 ag conf: inactive; VP16 counter: inactive

How did COC(=O)c1c(C)[nH]c(C(=O)/C=C/c2ccccc2)c1C do in these assays?
NR2E3 ag-1: inactive; PG9 binder: inactive; Neddyl block: inactive; NR2E3 ag-2: inactive; NR1D1 modulator: inactive

Results for O=C(Nc1nnc(-c2cccs2)s1)C1CC1 ?
NR2E3 ag-1: inactive; PG9 binder: inactive; Neddyl block: inactive; NR2E3 ag-2: inactive; NR1D1 modulator: inactive
